ChEMBL document CHEMBL1208778, “Synthesis and anti-cancer activity of chalcone linked imidazolones” (2010)
The source made the active and inactive calls. The rule behind the calls is not given here.

Legend:
MCF7 [1] = assay: Cell cycle arrest in human MCF7 cells assessed as accumulation at G0 phase at 10 uM after 24 hrs by FACS analysis; assay type: functional
Method in brief: (§1)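 MCF-7 breast carcinoma cells were exposed to 10 µM test compound for 24 h, with DMSO as the vehicle control. Cell-cycle distribution was read by FACS as the percentage of cells in G0, G1, S and G2/M.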

MCF7 [2] = assay: Cell cycle arrest in human MCF7 cells assessed as accumulation at G1 phase at 10 uM after 24 hrs by FACS analysis; assay type: functional; method in brief: as §1
MCF7 [3] = assay: Cell cycle arrest in human MCF7 cells assessed as accumulation at S phase at 10 uM after 24 hrs by FACS analysis; assay type: functional; method in brief: as §1
MCF7 [4] = assay: Cell cycle arrest in human MCF7 cells assessed as accumulation at G2/M phase at 10 uM after 24 hrs by FACS analysis; assay type: functional; method in brief: as §1
MCF7 [5] = assay: Cell cycle arrest in human MCF7 cells assessed as accumulation at G0 phase at 30 uM after 24 hrs by FACS analysis; assay type: functional
Method in brief: (§2)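 MCF-7 cells were treated at 30 µM for 24 h alongside a DMSO control. Fractions in G0, G1, S and G2/M phases were measured by FACS, and values are means of three experiments.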

MCF7 [6] = assay: Cell cycle arrest in human MCF7 cells assessed as accumulation at G1 phase at 30 uM after 24 hrs by FACS analysis; assay type: functional; method in brief: as §2
MCF7 [7] = assay: Cell cycle arrest in human MCF7 cells assessed as accumulation at S phase at 30 uM after 24 hrs by FACS analysis; assay type: functional; method in brief: as §2
MCF7 [8] = assay: Cell cycle arrest in human MCF7 cells assessed as accumulation at G2/M phase at 30 uM after 24 hrs by FACS analysis; assay type: functional; method in brief: as §2
MCF7 [9] = assay: Induction of apoptosis in human MCF7 cells assessed as decrease in procaspase 7 level at 30 uM after 24 hrs by Western blot analysis; assay type: functional, cell-based
Method in brief: (§3)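 MCF-7 breast carcinoma cells were exposed to 30 µM compound for 24 h, with CA-4 as positive control. Cell lysates were then immunoblotted with antibodies to procaspase-7 and cleavage-specific PARP, using β-actin as loading control.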

MCF7 [10] = assay: Induction of apoptosis in human MCF7 cells assessed as […] in PARP cleavage at 30 uM after 24 hrs by Western blot analysis; assay type: functional, cell-based; method in brief: as §3
[11] = Growth inhibition of human RPMI8266 cells; assay type: functional
Method in brief: (§4)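 Five-dose testing was run within the NCI (Bethesda) in vitro Anticancer Screen Program on a panel of 53 human tumour cell lines from nine cancer types. Growth inhibition is reported as GI50.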

K562 = assay: Growth inhibition of human K562 cells; assay type: functional; method in brief: as §4
A549 = assay: Growth inhibition of human A549 cells; assay type: functional; method in brief: as §4
EKVX = assay: Growth inhibition of human EKVX cells; assay type: functional; method in brief: as §4
HOP-62 = assay: Growth inhibition of human HOP62 cells; assay type: functional; method in brief: as §4
HOP-92 = assay: Growth inhibition of human HOP92 cells; assay type: functional; method in brief: as §4
NCI-H226 = assay: Growth inhibition of human NCI-H226 cells; assay type: functional; method in brief: as §4
NCI-H23 = assay: Growth inhibition of human NCI-H23 cells; assay type: functional; method in brief: as §4
NCI-H322M = assay: Growth inhibition of human NCI-H322M cells; assay type: functional; method in brief: as §4
NCI-H460 = assay: Growth inhibition of human NCI-H460 cells; assay type: functional; method in brief: as §4
NCI-H522 = assay: Growth inhibition of human NCI-H522 cells; assay type: functional; method in brief: as §4
COLO 205 = assay: Growth inhibition of human COLO205 cells; assay type: functional; method in brief: as §4
HCC 2998 = assay: Growth inhibition of human HCC2998 cells; assay type: functional; method in brief: as §4
HCT-116 = assay: Growth inhibition of human HCT116 cells; assay type: functional; method in brief: as §4
HCT-15 = assay: Growth inhibition of human HCT15 cells; assay type: functional; method in brief: as §4
HT-29 = assay: Growth inhibition of human HT-29 cells; assay type: functional; method in brief: as §4
KM12 = assay: Growth inhibition of human KM12 cells; assay type: functional; method in brief: as §4
SW-620 = assay: Growth inhibition of human SW620 cells; assay type: functional
Method in brief: (§5)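 Compounds that passed a preliminary screen were tested at five doses in the NCI (Bethesda) in vitro Anticancer Screen Program against a 53-line human tumour panel spanning leukemia, lung, colon, CNS, melanoma, ovarian, renal, prostate and breast. Growth inhibition is reported as GI50.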

SF-268 = assay: Growth inhibition of human SF268 cells; assay type: functional; method in brief: as §4
SF-295 = assay: Growth inhibition of human SF295 cells; assay type: functional; method in brief: as §4
SF-539 = assay: Growth inhibition of human SF539 cells; assay type: functional; method in brief: as §4
SNB-19 = assay: Growth inhibition of human SNB19 cells; assay type: functional; method in brief: as §5
SNB-75 = assay: Growth inhibition of human SNB75 cells; assay type: functional; method in brief: as §5
U-251 = assay: Growth inhibition of human U251 cells; assay type: functional; method in brief: as §5
A498 = assay: Growth inhibition of human A498 cells; assay type: functional; method in brief: as §4
786-0 = assay: Growth inhibition of human 786-0 cells; assay type: functional; method in brief: as §4
ACHN = assay: Growth inhibition of human ACHN cells; assay type: functional; method in brief: as §4
CAKI-1 = assay: Growth inhibition of human Caki1 cells; assay type: functional; method in brief: as §4
RXF 393 = assay: Growth inhibition of human RXF393 cells; assay type: functional; method in brief: as §4
SN12C = assay: Growth inhibition of human SN12C cells; assay type: functional; method in brief: as §5
TK-10 = assay: Growth inhibition of human TK10 cells; assay type: functional; method in brief: as §5
UO-31 = assay: Growth inhibition of human UO31 cells; assay type: functional; method in brief: as §5
PC-3 = assay: Growth inhibition of human PC3 cells; assay type: functional; method in brief: as §4
OVCAR-3 = assay: Growth inhibition of human OVCAR-3 cells; assay type: functional; method in brief: as §4
OVCAR-4 = assay: Growth inhibition of human OVCAR4 cells; assay type: functional; method in brief: as §4
OVCAR-5 = assay: Growth inhibition of human OVCAR5 cells; assay type: functional; method in brief: as §4
OVCAR-8 = assay: Growth inhibition of human OVCAR8 cells; assay type: functional; method in brief: as §4
NCI/ADR-RES = assay: Growth inhibition of human NCI/ADR-RES cells; assay type: functional; method in brief: as §4
SK-OV-3 = assay: Growth inhibition of human SKOV3 cells; assay type: functional; method in brief: as §5
MCF7 [12] = assay: Growth inhibition of human MCF7 cells; assay type: functional; method in brief: as §4
MDA-MB-231 = assay: Growth inhibition of human MDA-MB-231 cells; assay type: functional; method in brief: as §4
[13] = Growth inhibition of human Hs 578T cells; assay type: functional; method in brief: as §4
BT-549 = assay: Growth inhibition of human BT549 cells; assay type: functional; method in brief: as §4
T47D = assay: Growth inhibition of human T47D cells; assay type: functional; method in brief: as §5
LOX IMVI = assay: Growth inhibition of human LOXIMVI cells; assay type: functional; method in brief: as §4
Malme-3M = assay: Growth inhibition of human MALME-3M cells; assay type: functional; method in brief: as §4
M14 = assay: Growth inhibition of human M14 cells; assay type: functional; method in brief: as §4
MDA-MB-435 = assay: Growth inhibition of human MDA-MB-435 cells; assay type: functional; method in brief: as §4
SK-MEL-2 = assay: Growth inhibition of human SK-MEL-2 cells; assay type: functional; method in brief: as §4
SK-MEL-28 = assay: Growth inhibition of human SK-MEL-28 cells; assay type: functional; method in brief: as §4
SK-MEL-5 = assay: Growth inhibition of human SK-MEL-5 cells; assay type: functional; method in brief: as §4
UACC-257 = assay: Growth inhibition of human UACC257 cells; assay type: functional; method in brief: as §5
UACC-62 = assay: Growth inhibition of human UACC62 cells; assay type: functional; method in brief: as §5

COc1cc(/C=C/C(=O)c2cccc(N)c2)cc(OC)c1OC
Activity (MCF7 [1]): 2.87% | Activity (MCF7 [2]): 56.17% | Activity (MCF7 [3]): 14.96% | Activity (MCF7 [4]): 23.57% | Activity (MCF7 [5]): 22.58% | Activity (MCF7 [6]): 52.31% | Activity (MCF7 [7]): 9.31% | Activity (MCF7 [8]): 15.8% | Activity (MCF7 [9]): inactive | Activity (MCF7 [10]): inactive

COc1ccc(-c2cn(-c3cccc(C(=O)/C=C/c4ccc(O)c(OC)c4)c3)c(=O)[nH]2)cc1
GI50 [11]: 1.35 µM | GI50 (K562): 2.35 µM | GI50 (A549): 4.14 µM | GI50 (EKVX): 13.4 µM | GI50 (HOP-62): 5.15 µM | GI50 (HOP-92): 2.96 µM | GI50 (NCI-H226): 4.1 µM | GI50 (NCI-H23): 2.85 µM | GI50 (NCI-H322M): 8.2 µM | GI50 (NCI-H460): 3.23 µM | GI50 (NCI-H522): 3.48 µM | GI50 (COLO 205): 6.61 µM | GI50 (HCC 2998): 2.32 µM | GI50 (HCT-116): 1.93 µM | GI50 (HCT-15): 3.15 µM | GI50 (HT-29): 3.84 µM | GI50 (KM12): 1.77 µM | GI50 (SW-620): 2.5 µM | GI50 (SF-268): 3.4 µM | GI50 (SF-295): 13.9 µM | GI50 (SF-539): 2.25 µM | GI50 (SNB-19): 5.84 µM | GI50 (SNB-75): 4.73 µM | GI50 (U-251): 3.45 µM | GI50 (A498): 3.72 µM | GI50 (786-0): 4.53 µM | GI50 (ACHN): 3.4 µM | GI50 (CAKI-1): 4.99 µM | GI50 (RXF 393): 5.85 µM | GI50 (SN12C): 4.11 µM | GI50 (TK-10): 6.08 µM | GI50 (UO-31): 5.19 µM | GI50 (PC-3): 3.05 µM | GI50 (OVCAR-3): 2.7 µM | GI50 (OVCAR-4): 6.08 µM | GI50 (OVCAR-5): 3.38 µM | GI50 (OVCAR-8): 4.97 µM | GI50 (NCI/ADR-RES): 2.56 µM | GI50 (SK-OV-3): 4.77 µM | GI50 (MCF7 [12]): 3.18 µM | GI50 (MDA-MB-231): 5.25 µM | GI50 [13]: 4.25 µM | GI50 (BT-549): 4.57 µM | GI50 (T47D): 3.6 µM | GI50 (LOX IMVI): 2.44 µM | GI50 (Malme-3M): 4.42 µM | GI50 (M14): 5.14 µM | GI50 (MDA-MB-435): 3.35 µM | GI50 (SK-MEL-2): 5.54 µM | GI50 (SK-MEL-28): 2.03 µM | GI50 (SK-MEL-5): 2.63 µM | GI50 (UACC-257): 13.3 µM | GI50 (UACC-62): 3.96 µM | Activity (MCF7 [1]): 2.16% | Activity (MCF7 [2]): 57.66% | Activity (MCF7 [3]): 14% | Activity (MCF7 [4]): 26.18% | Activity (MCF7 [5]): 20.5% | Activity (MCF7 [6]): 54.5% | Activity (MCF7 [7]): 16% | Activity (MCF7 [8]): 9%
